Rows were chosen to be rich in hits. Some 1.5% of all compounds tested hit in one or more screens of this group.
FID counter – compounds displacing fluorescent DNA intercalator, primary screen, artefact control for HCV NS3 helicase inhibitor project, biochemical, FID fluorescence; 0.17% of 290,000 active; DNA fluorescent intercalator displacement; inhibition, % at 7.9 µM; AID 1845, 2009; in the data active = inhibition above about 37%;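 also: higher means more ethidium bromide displaced from hairpin DNA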
core dimer inh – inhibitors of HCV core protein dimerization, primary screen, biochemical, TR-FRET, high-throughput. TR-FRET GST/Flag-core106 dimerization, 1536-well. inhibition, % at 5 µM. 0.33% of 300,000 active;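 active = inhibition above the mean of all tested compounds plus 3 SD, set per screening campaign, cut at about 45% in these data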
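Assay system – GST-tagged and Flag-tagged HCV core protein residues 1-106 · Quantity – core106 proteins, GST 13.5 nM and Flag 17 nM · Benchmarks – unlabelled core106 and no-GST-core106 wells · Read-out basis – percent inhibition of core106 dimerization signal · Detection – time-resolved FRET, ex 340 nm, em 617 and 671 nm · Schedule – 4 h at 22.5 °C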
NRP1-CendR mod – modulators of CendR peptide binding to NRP-1, primary screen, biochemical, fluorescence polarization, uHTS | FAM-RPARPAR peptide binding to NRP-1 | inhibition, % at 25 µM | Neuropilin-1 (Homo sapiens), O14786 | 0.85% of 360,000 active;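 active = inhibition or corrected inhibition above about 18%, plus a signal ratio from 0.5 to 1.5, limit read from the data, passing the limit was not always enough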
MEX-5 binding – MEX-5 zinc finger RNA-binding disruptors – biochemical, C. elegans, fluorescence polarization, MLPCN library, primary screen. Zinc finger protein mex-5 (Caenorhabditis elegans), Q9XUB2. MEX-5/FITC-TCR2 RNA binding; active compounds read low. activity score (negative = inhibition of binding), % at 10 µM. 0.38% of 300,000 active. AID 1832, 2009;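 active = inhibition past about -25% in most replicates, and total fluorescence under double the plate's negative control median, limit read from the data; inconclusive = replicates evenly split on the limit, or fluorescence at least double controls; inactive = too little inhibition in most replicates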
Target sequence (Q9XUB2 whole entry, looked up): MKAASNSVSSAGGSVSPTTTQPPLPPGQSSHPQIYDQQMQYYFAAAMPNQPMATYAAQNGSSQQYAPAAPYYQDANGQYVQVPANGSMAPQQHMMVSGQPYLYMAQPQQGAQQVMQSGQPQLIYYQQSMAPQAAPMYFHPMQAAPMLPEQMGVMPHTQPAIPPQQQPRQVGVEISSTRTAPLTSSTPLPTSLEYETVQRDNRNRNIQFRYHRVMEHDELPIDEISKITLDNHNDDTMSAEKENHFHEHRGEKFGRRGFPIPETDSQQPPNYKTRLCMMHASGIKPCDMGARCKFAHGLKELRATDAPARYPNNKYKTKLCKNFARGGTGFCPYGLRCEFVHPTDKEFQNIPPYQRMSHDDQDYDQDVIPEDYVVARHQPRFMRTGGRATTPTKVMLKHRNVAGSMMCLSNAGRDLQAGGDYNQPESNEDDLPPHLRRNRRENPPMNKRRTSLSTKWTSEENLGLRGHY
Large screens that a line does not name were inactive.

CC(C)N(CCCNC(=O)Cn1ncc2c([nH]c3ccccc32)c1=O)Cc1ccccc1	NRP1-CendR mod 25.9
CCN1C(=O)/C(=C2\SC(=S)N(CCCOC)C2=O)c2ccccc21	none
CCOc1ccc(C(=O)NC(C(=O)NCc2ccccc2OC)C(C)C)cc1 (stereo unspecified)	none
CC(=O)c1cccc(S(=O)(=O)N2CCC(C(=O)O)(c3ccccc3)CC2)c1	NRP1-CendR mod 24
Cc1nc2sc3c(c2c(=O)[nH]1)CCC3	none
COc1cc(C(O)c2nc(-c3cccc(C(F)(F)F)c3)cs2)ccc1F (stereo unspecified)	none (no result: FID counter, core dimer inh, MEX-5 binding)
O=C(Nc1nc2ccccc2[nH]1)c1ccc(S(=O)(=O)N2CCOCC2)cc1	none
O=C(Cc1ccccc1)N/N=C/c1ccc(-c2ccc([N+](=O)[O-])cc2)o1	none
COc1ccc(NC(=O)N(C)C[C@@H]2OCc3cnnn3CCCC(=O)N([C@@H](C)CO)C[C@H]2C)cc1	none (no result: FID counter, core dimer inh, MEX-5 binding)
CC(=O)N1CCN(C(=O)c2cccc(S(=O)(=O)Nc3c(C)n(C)n(-c4ccccc4)c3=O)c2)CC1	none (no result: FID counter, core dimer inh, MEX-5 binding)
Cn1cnc2c1c(=O)[nH]c(=O)n2C	none (no result: FID counter, NRP1-CendR mod)
CCOc1ccc(S(=O)(=O)N(CC(=O)N/N=C/c2ccc(-c3ccc([N+](=O)[O-])cc3)o2)c2ccccc2)cc1	core dimer inh 75.3
COc1ccc(C(C)(NC(C)=O)c2nc(-c3cnc4ccccc4c3)cs2)cc1 (stereo unspecified)	none (no result: FID counter, core dimer inh, MEX-5 binding)
COc1cccc(OC)c1OCc1cc(C2C3CCCC=C3C(C#N)=C(N)C2(C#N)C#N)c(C)cc1C (stereo unspecified)	core dimer inh 56.3
O=C(CNC(=O)c1ccccc1)NCCCSc1ccccc1	NRP1-CendR mod 27 (no result: FID counter, core dimer inh, MEX-5 binding)
Cc1cc[n+](-c2[nH]c(=O)sc2/C=N/NC([S-])=Nc2ccccc2)cc1	NRP1-CendR mod 55.0
Cc1oc(-c2ccc(F)cc2)cc1-c1nn2c(-c3ccco3)nnc2s1	none (no result: core dimer inh, NRP1-CendR mod, MEX-5 binding)
COCCNC(=O)/C(C#N)=C/c1ccc2c(c1)OCO2	NRP1-CendR mod 35
CCN(CC)c1ccc2cc(NC(=O)CCC(=O)O)c(=O)oc2c1	NRP1-CendR mod 50, MEX-5 binding -68
Cc1ccsc1CN(C(=O)c1ccccc1)C1CCS(=O)(=O)C1 (stereo unspecified)	NRP1-CendR mod 21.8
Cc1cc(-c2csc(N)n2)c(C)n1C	MEX-5 binding -47.1
O=C(NCC(F)(F)F)c1[nH]c(C(F)(F)F)nc1-c1ccccc1	none (no result: FID counter, core dimer inh, MEX-5 binding)
CC(=O)C1=C(c2ccccc2)NC(=O)NC1c1ccc(O)c(O)c1 (stereo unspecified)	MEX-5 binding -28.8
CCc1ccc[n+](-c2[nH]c(=O)sc2/C=N/N=C(\N)[O-])c1	none
CC1=C(C(=O)N(C)C)CC(CC(=O)NCc2cccc3ccccc23)C(=O)N1Cc1ccc(F)cc1 (stereo unspecified)	none (no result: FID counter, core dimer inh, MEX-5 binding)
Cc1ccc(-c2cnc(C(O)c3ccc(C)cc3)[nH]2)cc1 (stereo unspecified)	none (no result: FID counter, core dimer inh, MEX-5 binding)
C=CCn1c(SCC(=O)Nc2cc(C)on2)nc2ccccc21	none (no result: FID counter, core dimer inh, MEX-5 binding)
CCC1=C(OC(=O)N(CC)CC)N2C(=O)OC(=NCC(=O)OC)[C@]2(C)[C@H]2C1=CC[C@H]1C(=O)N(CC(=O)OC)C(=O)[C@H]12	NRP1-CendR mod 24 (no result: FID counter)
Cc1cc(O)ccc1Nc1cc(-c2cccc(N(C)C)c2)ncn1	none (no result: FID counter, core dimer inh, MEX-5 binding)
O=c1[nH]c(-[n+]2ccc3ccccc3c2)c(/C=N/N=C(\[O-])c2ccccc2)s1	none
Cc1nc2c3ccccc3nc(NNC(=O)CCC(=O)N3CCC(C)CC3)n2n1	none
S=C1NC2=C(CCCC2=C2SCCS2)C(c2ccccc2)N1 (stereo unspecified)	core dimer inh 46.3
Cc1n[nH]c(=O)n(N=Cc2cccs2)c1=O	none (no result: FID counter, core dimer inh, MEX-5 binding)
CCCCCCSc1ccc([C@H]2N[C@@](Cc3ccccc3)(C(=O)OC)[C@H]3C(=O)N(C)C(=O)[C@@H]23)cc1OC	NRP1-CendR mod 27.8 (no result: FID counter)
CCOc1ccc(C(C)=O)cc1CSc1nnc(-c2ccoc2C)n1N	core dimer inh 46.1
O=C(Nc1ccccc1C(=O)NCc1ccco1)NC1CCCCC1	NRP1-CendR mod 20
O=C(c1cccs1)N(Cc1ccc(Cl)cc1)C1CCS(=O)(=O)C1 (stereo unspecified)	none
CCCCC1CC(=O)NC1(C(=O)OCC)C(=O)OCC (stereo unspecified)	none (no result: FID counter, core dimer inh, MEX-5 binding)
Fc1ccc(C2CC(c3ccco3)=NN2c2ccccc2)cc1 (stereo unspecified)	none
COc1ccccc1NS(=O)(=O)c1cc(-c2cnc(C3CC3)o2)ccc1C	NRP1-CendR mod 21.9
CC(C)N1CCC(N2CCN(Cc3ccc(-c4ccc(Cl)cc4)o3)CC2CCO)CC1 (stereo unspecified)	none
O=C([O-])c1cc(-c2ccccc2)cc(-c2ccccc2)[n+]1CCc1ccc(Cl)cc1	none (no result: FID counter, core dimer inh, MEX-5 binding)
O=C(NN1C(=O)C2CC=C(Cl)CC2C1=O)c1ccncc1 (stereo unspecified)	core dimer inh 48
Cc1nn(-c2ccccc2)c(C)c1/C=N\N1CCN(c2ccc(Cl)cc2)CC1	NRP1-CendR mod 25.1
COc1ccc(NC(=O)[C@@H]2CC=C[C@@H]3CCN(C4CCCCC4)C(=O)[C@@H]32)cc1	none (no result: FID counter)
COC(=O)C1=NN(C(=O)c2ccc(C)cc2)C(O)(c2ccc(Cl)cc2)C1 (stereo unspecified)	MEX-5 binding -40 (no result: NRP1-CendR mod)
Nc1[nH]c(C(=O)c2ccccc2)c(-c2ccccc2C(F)(F)F)c1C(=O)NCc1ccc(F)cc1	none (no result: FID counter, core dimer inh, MEX-5 binding)
COc1ccc(N2Cc3cccc(C(=O)O)c3C2=O)cc1	core dimer inh 48
Cc1nc2c3ccccc3nc(NNC(=O)CCC(=O)NCCC(C)C)n2n1	none
CC(C)(C)c1cc[n+](-c2[nH]c(=O)sc2/C=N/NC(=O)c2ccccc2[O-])cc1	NRP1-CendR mod 27.2
COC(=O)c1ccccc1S(=O)(=O)N1CCC(C(=O)OCc2ccc([N+](=O)[O-])cc2)CC1	NRP1-CendR mod 25.3 (no result: FID counter)
C[C@H](CO)N1C[C@H](C)[C@H](CN(C)C(=O)Nc2ccccc2)OCc2cnnn2CCCC1=O	none (no result: FID counter, core dimer inh, MEX-5 binding)
CC(=O)Nc1sc(C)c(C)c1C(=O)OCC(=O)N(CC(C)C)C1CCS(=O)(=O)C1 (stereo unspecified)	NRP1-CendR mod 28.3
CSCC(C)N1CCC(Oc2cccc(C(=O)NCc3ccccn3)c2)CC1 (stereo unspecified)	MEX-5 binding -29
COc1ccc(Cl)cc1NC(=O)CCc1nc(-c2ccccc2F)no1	NRP1-CendR mod 46.2
O=C(CCc1ccccc1)NC1(Cc2ccccc2)CCN(CCc2cccs2)C1=O (stereo unspecified)	NRP1-CendR mod 19.4 (no result: FID counter, core dimer inh, MEX-5 binding)
Cc1ccc2cc(C#N)c(SCC(=O)N3CCCc4ccccc43)nc2c1C	NRP1-CendR mod 24
O=C(O)c1cn(Cc2ccccc2)c2ccc(Cl)cc2c1=O	NRP1-CendR mod 23 (no result: FID counter)
N#C/C(=C\c1ccc2c(c1)OCO2)C(=O)NCc1ccco1	none
